Compound activity as filed in PubChem.
UCH37 DUB inh: blocks the human deubiquitinase UCH37. purified proteasome/UCH37, Ub-AMC cleavage fluorescence. inhibition, % (no concentration beside the values). 330,000 compounds, 0.33% hits. AID 588478;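 active = mean inhibition over replicate wells above about 20%, limit read from the data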;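 also: 0% = compound-free wells with enzyme and 100% = wells lacking proteasome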
Target sequence (Q9Y5K5 whole entry, looked up): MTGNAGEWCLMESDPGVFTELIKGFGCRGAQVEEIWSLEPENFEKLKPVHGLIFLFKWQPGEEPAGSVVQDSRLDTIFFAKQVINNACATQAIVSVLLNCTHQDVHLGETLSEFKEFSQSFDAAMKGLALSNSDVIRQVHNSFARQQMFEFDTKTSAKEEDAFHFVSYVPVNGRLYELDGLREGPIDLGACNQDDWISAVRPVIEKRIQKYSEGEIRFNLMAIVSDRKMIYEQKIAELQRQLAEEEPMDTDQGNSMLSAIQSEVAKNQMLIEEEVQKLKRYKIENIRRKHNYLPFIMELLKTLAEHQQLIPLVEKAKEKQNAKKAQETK
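System: Proteasome-associated human UCH37 deubiquitinase; Input: 0.15 nM proteasome in added enzyme buffer; Also added: Ub-AMC substrate from 1 µM stock; Incubation: 30 min compound-proteasome preincubation then 25 min substrate reaction, room temperature; Detection: fluorescence, ex 355 nm, em 460 nm; Read-out: % inhibition of Ub-AMC cleavage fluorescence; Benchmarks: no-proteasome and no-compound wells.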
ARNT TACC3 PPI: disruptors of human ARNT/TACC3 interaction | Q9Y6A5 | AlphaScreen His-ARNT PAS-B/GST-TACC3 binding, luminescence; TACC3 fragment carries E629A point mutation | inhibition, % at 9.99 µM | 390,000 compounds, 0.66% hits | AID 623870;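 active = mean inhibition of replicates at least 50% and at least half of replicates each reaching 50%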;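 also: 0% = complete ARNT plus TACC3 wells and 100% = ARNT alone without TACC3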
RTF Ca sens inh: cardiac RTF calcium desensitization. IANBD-labeled cardiac RTF, Ca2+ fluorescence. inhibition, % at 7.15 µM. 340,000 compounds, 0.12% hits. AID 493244;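 active = inhibition above the mean inhibition of all tested compounds plus 3 SD, cut at about 17% in these data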;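 also: assay run at fixed EC70 calcium of 1.6 mM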
RTF Ca sens act: cardiac RTF calcium sensitization | AID 493008 | activation, % at 7.2 µM | IANBD-labeled TnC RTF fluorescence at EC20 calcium; 0% EC20 calcium, 100% full calcium | 340,000 compounds, 0.24% hits | P19429+P45379;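 active = activation above the mean over all tested compounds plus 3 SD, cut at about 30% in these data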;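 also: rise in fluorescence read as greater calcium sensitivity of cardiac thin filaments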
Mot1-301 SUMO: blocks SUMOylation pathway, rescuing yeast Mot1-301 growth. growth rescue, % at 18.8 µM. 320,000 compounds, 1% hits. AID 2716. S. cerevisiae Mot1-301 growth rescue, ATP luminescence, 38.5C; percent above DMSO median, 100 means doubled;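 active = every valid replicate shows activation above 250% relative to neutral control wells; inactive = the rest, any valid replicate at or below 250%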;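 also: OY570 slx delta 5 strain wells were the positive control but not used for scaling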
Efflux pump inh: inhibitors of Candida antifungal efflux pumps expressed in yeast. S. cerevisiae Candida pump triplex, Nile Red efflux. 330,000 compounds, 0.44% hits. inhibition, % at 10 µM;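 active = plate passing quality check with inhibition over a set limit, or well fluorescence over plate mean plus 4 SD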;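 also: Nile Red retained in pooled yeast measured as flow cytometry median fluorescence; 0% = buffer negative control and 100% = Enniatin B positive control; higher means more Nile Red kept so more efflux inhibition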
Yeast Mot1 SUMO: SUMO pathway inhibitors in yeast Mot1-301 growth. S. cerevisiae Mot1-301 galactose growth, ATP luminescence, 24 h; -100 = growth of slx-deleted rescue strain. growth activity, percent, % at 42 µM. 2,300 tested, under 10 active. AID 493004. shares compounds with Mot1-301 SUMO;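 active = Signal drops as the depositor expects, and the fitted half-maximal dose is no more than ten times the top valid tested dose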;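 also: more negative values mean stronger growth rescue toward the control strain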
Active calls of the source: *. Shown are actives, neighbours in structure and some others; about 2.1% of the full set was active somewhere.

`O=c1oc2cc(S(=O)(=O)NCCCO)ccc2c2ccc(S(=O)(=O)NCCCO)cc12` gave UCH37 DUB inh 0, ARNT TACC3 PPI 2, RTF Ca sens inh -12, RTF Ca sens act 2, Mot1-301 SUMO 461*, Efflux pump inh 0 and Yeast Mot1 SUMO 0.
For O=C(NN=Cc1ccccn1)c1cccc(S(=O)(=O)Nc2ccccc2Cl)c1 the results were UCH37 DUB inh 2.
Screening COCCCNCC(O)COc1cccc2[nH]c(C)cc12 (stereo not drawn) returned UCH37 DUB inh 4, ARNT TACC3 PPI 3, RTF Ca sens inh -1, RTF Ca sens act 6, Mot1-301 SUMO 773*, Efflux pump inh 0 and Yeast Mot1 SUMO 0.
For CC1(C)C2CC=C(/C=N/NC(=S)Nc3cccnc3)C1C2 (stereo not drawn) the results were ARNT TACC3 PPI -3, RTF Ca sens inh -4, RTF Ca sens act 3, Mot1-301 SUMO 745*, Efflux pump inh 0 and Yeast Mot1 SUMO 0.
Screening CCOc1ncccc1-c1nc(-c2cccs2)no1 returned UCH37 DUB inh 1, ARNT TACC3 PPI 4, RTF Ca sens inh -2, RTF Ca sens act 5, Mot1-301 SUMO 916*, Efflux pump inh 0 and Yeast Mot1 SUMO 0.
Screening COCC(=O)n1nc(NCc2ccc(OC)cc2)nc1NCc1ccc(OC)cc1 returned UCH37 DUB inh 3, ARNT TACC3 PPI -3, RTF Ca sens inh -12, RTF Ca sens act 2, Mot1-301 SUMO 394*, Efflux pump inh 0 and Yeast Mot1 SUMO 0.
For COc1ccc(N(C(=O)c2ccncc2)S(=O)(=O)c2ccc(F)cc2)cc1 the results were ARNT TACC3 PPI -12, RTF Ca sens inh -2, RTF Ca sens act 0, Mot1-301 SUMO 451*, Efflux pump inh 0 and Yeast Mot1 SUMO 0.
CN(C)CCCNCCCNC(=O)C(=NO)c1ccccc1 was read as UCH37 DUB inh 3.
CCN1C(=O)CSC1=NS(=O)(=O)c1ccc(C)cc1 was read as UCH37 DUB inh 1.
Cc1ccc(OCC(=O)NN=Cc2cn(Cc3ccccc3)c3ccccc23)cc1C was read as UCH37 DUB inh 0.
Nc1cc(=O)[nH]c(=O)n1CCc1ccccc1 was read as UCH37 DUB inh 0, ARNT TACC3 PPI 3, RTF Ca sens inh -1, RTF Ca sens act -2, Mot1-301 SUMO 542*, Efflux pump inh 0 and Yeast Mot1 SUMO 0.
Screening CC(CC(=O)Nc1ccc(C)c(Cl)c1)=NNC(=O)C1CCCCC1 returned UCH37 DUB inh 1.
CCC(CC)NCc1ccc(OC)cc1OC was read as UCH37 DUB inh 5, ARNT TACC3 PPI 0, RTF Ca sens inh -4, RTF Ca sens act -3, Mot1-301 SUMO 25 and Efflux pump inh 0.
For COc1cccc(C=NNC(=O)CCn2nnc3ccccc32)c1 the results were UCH37 DUB inh 4.
For O=C(NN=Cc1ccc(O)c(O)c1)c1ccc(CSc2cccc3cccnc23)cc1 the results were UCH37 DUB inh -17.
`CC1CCN(CCCCOc2ccc(Cl)cc2)CC1` gave UCH37 DUB inh 0, ARNT TACC3 PPI -2, RTF Ca sens inh -8, RTF Ca sens act 2, Mot1-301 SUMO 427*, Efflux pump inh 0 and Yeast Mot1 SUMO 0.
`O=C(NC(Cc1ccccc1)C(=O)O)OCc1ccccc1` (stereo not drawn) gave UCH37 DUB inh 3, ARNT TACC3 PPI -9, RTF Ca sens inh -10, RTF Ca sens act 0, Mot1-301 SUMO 43 and Efflux pump inh 0.
Cc1ccc(NC(=O)COC(=O)c2csc3c2CCC(C)C3)cc1S(=O)(=O)N1CCCCC1 (stereo not drawn) was read as UCH37 DUB inh 5, ARNT TACC3 PPI 4, RTF Ca sens inh 0, RTF Ca sens act 23, Mot1-301 SUMO active, Efflux pump inh -8 and Yeast Mot1 SUMO 0.
Screening COc1cc2c(cc1OC)C1(Nc3c-2c(C)nn3-c2ccccc2)C(=O)Nc2ccccc21 (stereo not drawn) returned UCH37 DUB inh 1, ARNT TACC3 PPI 0, RTF Ca sens inh -19, RTF Ca sens act -5, Mot1-301 SUMO 164 and Efflux pump inh 0.
`CN(C)C=Nc1ncn(-c2ncc(C(F)(F)F)cc2Cl)n1` gave UCH37 DUB inh 1.
